Data: ChEMBL document CHEMBL1275445, “Low beta-lactamase-negative ampicillin-resistant Haemophilus influenzae strains are best detected by testing amoxicillin susceptibility by the broth microdilution method” (2008)
≈ marks a conversion by molar mass, not a printed value.

Legend:
Assay type in all cases: functional
[1] = system: Haemophilus influenzae; test: Antibacterial activity against Beta-lactamase negative ampicillin-resistant Haemophilus influenzae isolate with SSN motif mutation after 20 to 24 hrs by broth microdilution method
How it was run: (§1)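 Broth microdilution per CLSI on clinical H. influenzae isolates genotyped by ftsI/blaTEM PCR and sequencing. Medium: Mueller-Hinton broth with HTM supplement and yeast extract (5%). Inoculum about 5 x 10^5 CFU/ml, confirmed by colony counts on chocolate agar. Incubation 35°C, 20 to 24 h, 5% CO2. MIC was the lowest concentration inhibiting growth. Amoxicillin-clavulanic acid tested at 2:1. β-lactamase status determined by nitrocefin test.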

[2] = system: Haemophilus influenzae; test: Antibacterial activity against Beta-lactamase negative ampicillin-resistant Haemophilus influenzae isolate with SSN motif mutation after 20 to 24 hrs by disk diffusion method using <=29 mm disk
How it was run: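 Disk diffusion per CLSI on HTM base with HTM supplement and yeast extract (5%). Inoculum McFarland 0.5. Incubation 20 to 24 h at 35°C in 5% CO2. Cefixime disk 5 µg. Isolates genotyped for ftsI (SSN motif) by PCR and sequencing. Zone diameter measured.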

[3] = system: Haemophilus influenzae; test: Antibacterial activity against Beta-lactamase negative ampicillin-resistant Haemophilus influenzae isolate with SSN motif mutation after 20 to 24 hrs by Etest method
How it was run: (§2)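 Etest on clinical H. influenzae isolates genotyped by ftsI/blaTEM sequencing. Overnight chocolate-agar colonies were suspended in saline to McFarland 0.5 and swabbed confluently onto 150-mm agar plates. Strips were placed radially, then plates incubated at 35°C in 5% CO2 for 20 to 24 h. MIC read where the inhibition ellipse meets the strip. Values rounded up to the next log2 step.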

[4] = system: Haemophilus influenzae; test: Antibacterial activity against Beta-lactamase positive Haemophilus influenzae assessed as resistant isolates after 20 to 24 hrs by broth microdilution method; how it was run: as §1
[5] = system: Haemophilus influenzae; test: Antibacterial activity against Beta-lactamase negative Haemophilus influenzae isolate after 20 to 24 hrs by broth microdilution method; how it was run: as §1
[6] = system: Haemophilus influenzae; test: Antibacterial activity against Beta-lactamase positive Haemophilus influenzae isolate harboring fst1 mutant gene after 20 to 24 hrs by Etest method; how it was run: as §2
[7] = system: Haemophilus influenzae; test: Antibacterial activity against Beta-lactamase negative Haemophilus influenzae assessed as resistant isolates after 20 to 24 hrs by Etest method
[8] = system: Haemophilus influenzae; test: Antibacterial activity against Beta-lactamase negative Haemophilus influenzae assessed as susceptible isolates after 20 to 24 hrs by Etest method
How it was run: (§3)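 Confluent swab of agar plates with saline suspension of overnight chocolate-agar colonies at McFarland 0.5; Etest strips placed radially; 35°C, 5% CO2, 20–24 h. MIC read where the inhibition ellipse meets the strip, rounded up to next log2 concentration. β-lactamase status by nitrocephin chromogenic cephalosporin test; genotype by ftsI/blaTEM sequencing.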

[9] = system: Haemophilus influenzae; test: Antibacterial activity against Beta-lactamase positive Haemophilus influenzae harboring fst1 mutant gene assessed as susceptible isolates after 20 to 24 hrs by Etest method; how it was run: as §2
[10] = system: Haemophilus influenzae; test: Antibacterial activity against Beta-lactamase negative Haemophilus influenzae assessed as susceptible isolates after 20 to 24 hrs by broth microdilution method
How it was run: (§4)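 CLSI broth microdilution in Mueller-Hinton broth with HTM supplement and yeast extract (5%), inoculum about 5 x 10^5 CFU/ml (checked by colony counts on chocolate agar); 35°C, 20–24 h in 5% CO2. MIC = lowest concentration inhibiting growth; amoxicillin-clavulanic acid at 2:1. β-lactamase status by nitrocephin test.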

[11] = system: Haemophilus influenzae; test: Antibacterial activity against Beta-lactamase negative Haemophilus influenzae isolate harboring fst1 mutant gene after 20 to 24 hrs by broth microdilution method; how it was run: as §1
[12] = system: Haemophilus influenzae; test: Antibacterial activity against Beta-lactamase negative Haemophilus influenzae isolate after 20 to 24 hrs by Etest method; how it was run: as §2
[13] = system: Haemophilus influenzae; test: Antibacterial activity against Beta-lactamase negative Haemophilus influenzae harboring fst1 mutant gene assessed as resistant isolates after 20 to 24 hrs by Etest method; how it was run: as §2
[14] = system: Haemophilus influenzae; test: Antibacterial activity against Beta-lactamase negative Haemophilus influenzae harboring fst1 mutant gene assessed as susceptible isolates after 20 to 24 hrs by Etest method; how it was run: as §2
[15] = system: Haemophilus influenzae; test: Antibacterial activity against Beta-lactamase positive Haemophilus influenzae assessed as susceptible isolates after 20 to 24 hrs by broth microdilution method; how it was run: as §1
[16] = system: Haemophilus influenzae; test: Antibacterial activity against Beta-lactamase positive Haemophilus influenzae isolate after 20 to 24 hrs by broth microdilution method; how it was run: as §4
[17] = system: Haemophilus influenzae; test: Antibacterial activity against Beta-lactamase positive Haemophilus influenzae assessed as susceptible isolates after 20 to 24 hrs by Etest method; how it was run: as §3
[18] = system: Haemophilus influenzae; test: Antibacterial activity against Beta-lactamase positive Haemophilus influenzae isolate harboring fst1 mutant gene after 20 to 24 hrs by broth microdilution method; how it was run: as §1
[19] = system: Haemophilus influenzae; test: Antibacterial activity against Beta-lactamase negative Haemophilus influenzae assessed as resistant isolates after 20 to 24 hrs by broth microdilution method; how it was run: as §1
[20] = system: Haemophilus influenzae; test: Antibacterial activity against Beta-lactamase positive Haemophilus influenzae harboring fst1 mutant gene assessed as susceptible isolates after 20 to 24 hrs by broth microdilution method; how it was run: as §1
[21] = system: Haemophilus influenzae; test: Antibacterial activity against Beta-lactamase positive Haemophilus influenzae harboring fst1 mutant gene assessed as resistant isolates after 20 to 24 hrs by broth microdilution method; how it was run: as §1
[22] = system: Haemophilus influenzae; test: Antibacterial activity against Beta-lactamase negative Haemophilus influenzae isolate harboring fst1 mutant gene after 20 to 24 hrs by Etest method; how it was run: as §2
[23] = system: Haemophilus influenzae; test: Antibacterial activity against Beta-lactamase negative Haemophilus influenzae harboring fst1 mutant gene assessed as resistant isolates after 20 to 24 hrs by broth microdilution method; how it was run: as §1
[24] = system: Haemophilus influenzae; test: Antibacterial activity against Beta-lactamase positive Haemophilus influenzae assessed as resistant isolates after 20 to 24 hrs by Etest method; how it was run: as §2
[25] = system: Haemophilus influenzae; test: Antibacterial activity against Beta-lactamase positive Haemophilus influenzae harboring fst1 mutant gene assessed as resistant isolates after 20 to 24 hrs by Etest method; how it was run: as §2
[26] = system: Haemophilus influenzae; test: Antibacterial activity against Beta-lactamase positive Haemophilus influenzae isolate after 20 to 24 hrs by Etest method; how it was run: as §2
[27] = system: Haemophilus influenzae; test: Antibacterial activity against Beta-lactamase negative Haemophilus influenzae harboring fst1 mutant gene assessed as susceptible isolates after 20 to 24 hrs by broth microdilution method; how it was run: as §1
[28] = system: Haemophilus influenzae; test: Antibacterial activity against Beta-lactamase positive Haemophilus influenzae isolate after 20 to 24 hrs by broth microdilution method in presence of clavulanic acid
How it was run: (§5)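 Broth microdilution per CLSI, with plates incubated in 5% CO2. Mueller-Hinton broth with HTM supplement and yeast extract (5%). Inoculum about 5 x 10^5 CFU/ml, checked by colony counts on chocolate agar. Amoxicillin-clavulanic acid at 2:1 ratio. 35°C, 20 to 24 h. MIC is the lowest concentration inhibiting growth. Isolates genotyped for ftsI/blaTEM by sequencing; β-lactamase by nitrocefin test.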

[29] = system: Haemophilus influenzae; test: Antibacterial activity against Beta-lactamase negative Haemophilus influenzae isolate after 20 to 24 hrs by Etest method in presence of clavulanic acid
How it was run: (§6)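 Etest on clinical H. influenzae isolates genotyped for ftsI and blaTEM by PCR and sequencing; β-lactamase status by nitrocefin chromogenic test. Colonies from overnight chocolate agar suspended in saline to McFarland 0.5, swabbed confluently onto 150-mm agar plates, strips placed radially; 35°C, 5% CO2, 20 to 24 h. MIC read where inhibition ellipse meets strip, rounded up to next log2 concentration.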

[30] = system: Haemophilus influenzae; test: Antibacterial activity against Beta-lactamase negative Haemophilus influenzae isolate harboring fst1 mutant gene after 20 to 24 hrs by broth microdilution method in presence of clavulanic acid; how it was run: as §5
[31] = system: Haemophilus influenzae; test: Antibacterial activity against Beta-lactamase positive Haemophilus influenzae isolate harboring fst1 mutant gene after 20 to 24 hrs by broth microdilution method in presence of clavulanic acid; how it was run: as §5
[32] = system: Haemophilus influenzae; test: Antibacterial activity against Beta-lactamase positive Haemophilus influenzae isolate harboring fst1 mutant gene after 20 to 24 hrs by Etest method in presence of clavulanic acid; how it was run: as §6
[33] = system: Haemophilus influenzae; test: Antibacterial activity against Beta-lactamase negative Haemophilus influenzae isolate after 20 to 24 hrs by broth microdilution method in presence of clavulanic acid; how it was run: as §5
[34] = system: Haemophilus influenzae; test: Antibacterial activity against Beta-lactamase positive Haemophilus influenzae isolate after 20 to 24 hrs by Etest method in presence of clavulanic acid; how it was run: as §6
[35] = system: Haemophilus influenzae; test: Antibacterial activity against Beta-lactamase negative Haemophilus influenzae isolate harboring fst1 mutant gene after 20 to 24 hrs by Etest method in presence of clavulanic acid; how it was run: as §6
[36] = system: Haemophilus influenzae; test: Antibacterial activity against Beta-lactamase negative Haemophilus influenzae with PBP3 mutation

Structure (SMILES) | MIC50 [5] [µg/mL] | MIC90 [5] [µg/mL] | MIC50 [6] [µg/mL] | MIC90 [6] [µg/mL] | Activity [8] [%] | Activity [10] [%] | MIC50 [11] [µg/mL] | MIC90 [11] [µg/mL] | MIC50 [12] [µg/mL] | MIC90 [12] [µg/mL] | Activity [14] [%] | Activity [15] [%] | MIC50 [16] [µg/mL] | MIC90 [16] [µg/mL] | Activity [17] [%] | MIC50 [22] [µg/mL] | MIC90 [22] [µg/mL] | Activity [23] [%] | Activity [24] [%] | MIC50 [26] [µg/mL] | also measured
C=CC1=C(C(=O)O)N2C(=O)[C@@H](NC(=O)/C(=N\OCC(=O)O)c3csc(N)n3)[C@H]2SC1 [CEFIXIME] | – | – | – | – | – | – | – | – | – | – | – | – | – | – | – | – | – | – | – | – | MIC [1]: ≥ 0.5 µg/mL; MIC [2]: ≥ 0.5 µg/mL; MIC [3]: ≥ 0.5 µg/mL
N[C@@H](C(=O)N[C@@H]1C(=O)N2C(C(=O)O)=C(Cl)CS[C@H]12)c1ccccc1 [CEFACLOR ANHYDROUS] | 2 (≈ 5.44 µM) | 4 (≈ 10.9 µM) | 4 (≈ 10.9 µM) | 32 (≈ 87 µM) | 100 | 100 | 8 (≈ 21.8 µM) | 8 (≈ 21.8 µM) | 1 (≈ 2.72 µM) | 2 (≈ 5.44 µM) | 76.5 | 0 | 8 (≈ 21.8 µM) | 16 (≈ 43.5 µM) | 100 | 4 (≈ 10.9 µM) | 16 (≈ 43.5 µM) | 0 | 0 | 1 (≈ 2.72 µM) | Activity [4]: 5%; Activity [7]: 0%; Activity [9]: 73.3%; Activity [13]: 5.9%; MIC50 [18]: 8 µg/mL (≈ 21.8 µM); MIC90 [18]: 16 µg/mL (≈ 43.5 µM); Activity [19]: 0%; Activity [20]: 80%; Activity [21]: 0%; Activity [25]: 20%; MIC [26]: 1 µg/mL (≈ 2.72 µM); MIC90 [26]: 2 µg/mL (≈ 5.44 µM); Activity [27]: 94.1%
CC1(C)S[C@@H]2[C@H](NC(=O)[C@H](N)c3ccc(O)cc3)C(=O)N2[C@H]1C(=O)O [AMOXICILLIN] | 0.5 (≈ 1.37 µM) | 0.5 (≈ 1.37 µM) | 32 (≈ 87.6 µM) | 64 (≈ 175 µM) | 100 | 100 | 2 (≈ 5.47 µM) | 4 (≈ 10.9 µM) | 0.5 (≈ 1.37 µM) | 0.5 (≈ 1.37 µM) | 67.6 | 0 | ≥ 64 | ≥ 64 | 5 | 1 (≈ 2.74 µM) | 2 (≈ 5.47 µM) | 35.3 | 85 | 4 (≈ 10.9 µM) | MIC [5]: 0.5 µg/mL (≈ 1.37 µM); MIC [28]: 0.25 µg/mL; MIC [29]: 0.25 µg/mL; MIC [30]: 0.5 µg/mL; MIC [31]: 1 µg/mL; MIC [32]: 0.5 µg/mL; MIC [33]: 0.5 µg/mL; MIC [18]: ≥ 32 µg/mL; MIC [34]: 0.25 µg/mL; MIC [35]: 0.25 µg/mL; MIC90 [26]: 16 µg/mL (≈ 43.8 µM); Activity [27]: 20.6%
CC1(C)S[C@@H]2[C@H](NC(=O)[C@H](N)c3ccccc3)C(=O)N2[C@H]1C(=O)O [AMPICILLIN] | ≤ 0.25 | 0.5 (≈ 1.43 µM) | 32 (≈ 91.6 µM) | 64 (≈ 183 µM) | 100 | 100 | 1 (≈ 2.86 µM) | 2 (≈ 5.72 µM) | 0.25 (≈ 0.715 µM) | 0.5 (≈ 1.43 µM) | 88.2 | 0 | ≥ 32 | ≥ 32 | 5 | 1 (≈ 2.86 µM) | 2 (≈ 5.72 µM) | 2.9 | 85 | 4 (≈ 11.4 µM) | MIC [5]: ≤ 0.25 µg/mL; MIC [36]: >=2 ug; MIC [18]: ≥ 32 µg/mL; MIC90 [26]: 16 µg/mL (≈ 45.8 µM); Activity [27]: 76.5%
